Data on two molecules can be found in ChEMBL document CHEMBL1671686, “Carbapenem-resistant KPC-2-producing Escherichia coli in a Tel Aviv Medical Center, 2005 to 2008” (2010).

≈ marks a conversion by molar mass, not a printed value.

What all share (type): functional
Assay [1] concerns Escherichia coli. Nature of the assay: Antimicrobial activity against Escherichia coli isolate 547T expressing beta-lactamase KPC2 and PFGE cluster 4 isolated from blood of patient by agar dilution method. A digest of the protocol: (§1)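 Transformant strains. Plasmids purified from the clinical isolates were electroporated into E. coli DH10B. Transformants were selected on LB agar with 100 μg/ml ampicillin, and colonies were PCR-screened for blaKPC before susceptibility testing.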

Assay [2] has as its system Escherichia coli. Nature of the assay: Antimicrobial activity against Escherichia coli isolate 386T expressing beta-lactamase KPC2, OXA-9 and PFGE cluster 1 isolated from wound of patient by agar dilution method. The method, boiled down: as §1
The subject of assay [3] is Escherichia coli. Nature of the assay: Antimicrobial activity against Escherichia coli isolate 547 expressing beta-lactamase KPC2, TEM and PFGE cluster 4 isolated from blood of patient by agar dilution method. The method, boiled down:
(§2)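 Clinical carbapenem-resistant E. coli isolates collected Feb 2005–Oct 2008. Carbapenem MICs determined by agar dilution following CLSI protocols.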
(In agar dilution, organisms are placed on agar that contains the substance at set levels.)

For assay [4], the system named is Escherichia coli. In words: Antimicrobial activity against Escherichia coli isolate 386 expressing beta-lactamase KPC2, CTX-M-15, OXA-9, TEM and PFGE cluster 1 isolated from wound of patient by agar dilution method. The method, boiled down: as §2
The test system of assay [5] is Escherichia coli. Nature of the assay: Antimicrobial activity against Escherichia coli isolate 1679 expressing beta-lactamase KPC2, SHV-12, TEM and PFGE cluster 6 isolated from peritoneal fluid of patient by agar dilution method. The method, boiled down: (§3)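 Clinical carbapenem-resistant E. coli isolates from the hospital, February 2005 to October 2008. Carbapenem MICs were determined by agar dilution following CLSI protocols.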

Assay [6] concerns Escherichia coli. In words: Antimicrobial activity against Escherichia coli isolate 360 expressing beta-lactamase KPC2, CTX-M-15, OXA-9, TEM and PFGE cluster 1 isolated from urine of patient by agar dilution method. Particulars: isolate 360, Urine. The method, boiled down:
as §2

Assay [7] relates to Escherichia coli. In words: Antimicrobial activity against Escherichia coli isolate 360T expressing beta-lactamase KPC2, OXA-9 and PFGE cluster 1 isolated from urine of patient by agar dilution method. A digest of the protocol:
as §1

In assay [8] the test system is Escherichia coli. In words: Antimicrobial activity against Escherichia coli DH10B by Etest. Particulars: K-12 DH10B.
In assay [9] the test system is Escherichia coli. In words: Antimicrobial activity against Escherichia coli isolate 540 expressing beta-lactamase KPC2, TEM and PFGE cluster 4 isolated from synovial fluid of patient by agar dilution method. A digest of the protocol: as §3
The test system of assay [10] is Escherichia coli. Nature of the assay: Antimicrobial activity against Escherichia coli isolate 1679T expressing beta-lactamase KPC2, TEM and PFGE cluster 6 isolated from peritoneal fluid of patient by agar dilution method. The method, boiled down:
as §1

Assay [11] concerns Escherichia coli. In words: Antimicrobial activity against Escherichia coli isolate 339 expressing beta-lactamase KPC2, TEM and PFGE cluster 5 isolated from peritoneal fluid of patient by agar dilution method. The method, boiled down:
as §3

For assay [12], the system named is Escherichia coli. Nature of the assay: Antimicrobial activity against Escherichia coli isolate 339T expressing beta-lactamase KPC2 and PFGE cluster 5 isolated from peritoneal fluid of patient by agar dilution method. The method, boiled down:
as §1

The subject of assay [13] is Escherichia coli. Nature of the assay: Antimicrobial activity against Escherichia coli isolate 157T expressing beta-lactamase KPC2 and PFGE cluster 3 isolated from urine of patient by agar dilution method. A digest of the protocol:
as §1

In assay [14] the test system is Escherichia coli. In words: Antimicrobial activity against Escherichia coli isolate 157 expressing beta-lactamase KPC2, CTX-M-15, TEM and PFGE cluster 3 isolated from urine of patient by agar dilution method. The settings on record: isolate 157, Urine. A digest of the protocol: as §2
Assay [15] relates to Escherichia coli. In words: Antimicrobial activity against Escherichia coli isolate 329 expressing beta-lactamase KPC2, CTX-M-2, TEM and PFGE cluster 2 isolated from blood of patient by agar dilution method. The method, boiled down:
as §3

The test system of assay [16] is Escherichia coli. In words: Antimicrobial activity against Escherichia coli isolate 543T expressing beta-lactamase KPC2 and PFGE cluster 4 isolated from synovial fluid of patient by agar dilution method. A digest of the protocol:
as §1

Assay [17] concerns Escherichia coli. Nature of the assay: Antimicrobial activity against Escherichia coli isolate 329T expressing beta-lactamase KPC2 and PFGE cluster 2 isolated from blood of patient by agar dilution method. A digest of the protocol: as §1
Assay [18] relates to Escherichia coli. Nature of the assay: Antimicrobial activity against Escherichia coli isolate 544 expressing beta-lactamase KPC2, TEM and PFGE cluster 4 isolated from abscess of patient by agar dilution method. A digest of the protocol:
as §3

The test system of assay [19] is Escherichia coli. In words: Antimicrobial activity against Escherichia coli isolate 360 expressing beta-lactamase KPC2, CTX-M-15, OXA-9, TEM and PFGE cluster 1 isolated from urine of patient by Etest.
For assay [20], the system named is Escherichia coli. In words: Antimicrobial activity against Escherichia coli isolate 339T expressing beta-lactamase KPC2 and PFGE cluster 5 isolated from peritoneal fluid of patient by Etest. The method, boiled down: as §1
Assay [21] concerns Escherichia coli. Nature of the assay: Antimicrobial activity against Escherichia coli isolate 360T expressing beta-lactamase KPC2, OXA-9 and PFGE cluster 1 isolated from urine of patient by Etest. The method, boiled down:
as §1

Assay [22] deals with Escherichia coli. In words: Antimicrobial activity against Escherichia coli isolate 386 expressing beta-lactamase KPC2, CTX-M-15, OXA-9, TEM and PFGE cluster 1 isolated from wound of patient by Etest.
The subject of assay [23] is Escherichia coli. Nature of the assay: Antimicrobial activity against Escherichia coli isolate 157T expressing beta-lactamase KPC2 and PFGE cluster 3 isolated from urine of patient by Etest. The method, boiled down:
as §1

For assay [24], the system named is Escherichia coli. In words: Antimicrobial activity against Escherichia coli isolate 543T expressing beta-lactamase KPC2 and PFGE cluster 4 isolated from synovial fluid of patient by Etest. The method, boiled down: as §1
Assay [25] concerns Escherichia coli. Nature of the assay: Antimicrobial activity against Escherichia coli isolate 544 expressing beta-lactamase KPC2, TEM and PFGE cluster 4 isolated from abscess of patient by Etest.
In assay [26] the test system is Escherichia coli. Nature of the assay: Antimicrobial activity against Escherichia coli isolate 543 expressing beta-lactamase KPC2, CTX-M-15, TEM and PFGE cluster 4 isolated from synovial fluid of patient by Etest.
Assay [27] deals with Escherichia coli. Nature of the assay: Antimicrobial activity against Escherichia coli isolate 547 expressing beta-lactamase KPC2, TEM and PFGE cluster 4 isolated from blood of patient by Etest.
Assay [28] concerns Escherichia coli. Nature of the assay: Antimicrobial activity against Escherichia coli isolate 1679T expressing beta-lactamase KPC2, TEM and PFGE cluster 6 isolated from peritoneal fluid of patient by Etest. The method, boiled down: as §1
For assay [29], the system named is Escherichia coli. Nature of the assay: Antimicrobial activity against Escherichia coli isolate 329T expressing beta-lactamase KPC2 and PFGE cluster 2 isolated from blood of patient by Etest. A digest of the protocol:
as §1

Assay [30] deals with Escherichia coli. Nature of the assay: Antimicrobial activity against Escherichia coli isolate 547T expressing beta-lactamase KPC2 and PFGE cluster 4 isolated from blood of patient by Etest. The method, boiled down: as §1
The test system of assay [31] is Escherichia coli. Nature of the assay: Antimicrobial activity against Escherichia coli isolate 329 expressing beta-lactamase KPC2, CTX-M-2, TEM and PFGE cluster 2 isolated from blood of patient by Etest.
The subject of assay [32] is Escherichia coli. Nature of the assay: Antimicrobial activity against Escherichia coli isolate 386T expressing beta-lactamase KPC2, OXA-9 and PFGE cluster 1 isolated from wound of patient by Etest. The method, boiled down: as §1
For assay [33], the system named is Escherichia coli. Nature of the assay: Antimicrobial activity against Escherichia coli isolate 157 expressing beta-lactamase KPC2, CTX-M-15, TEM and PFGE cluster 3 isolated from urine of patient by Etest.
In assay [34] the test system is Escherichia coli. In words: Antimicrobial activity against Escherichia coli isolate 339 expressing beta-lactamase KPC2, TEM and PFGE cluster 5 isolated from peritoneal fluid of patient by Etest.
Assay [35] deals with Escherichia coli. In words: Antimicrobial activity against Escherichia coli isolate 1679 expressing beta-lactamase KPC2, SHV-12, TEM and PFGE cluster 6 isolated from peritoneal fluid of patient by Etest.
Assay [36] concerns Escherichia coli. Nature of the assay: Antimicrobial activity against Escherichia coli isolate 540 expressing beta-lactamase KPC2, TEM and PFGE cluster 4 isolated from synovial fluid of patient by Etest.

For `C[C@@H](O)[C@H]1C(=O)N2C(C(=O)O)=C(SCCNC=N)C[C@H]12` [IMIPENEM ANHYDROUS], the MIC – broadly, the lowest concentration found to suppress growth – was found to be 1 µg/mL (≈ 3.34 µM) in the assay on Escherichia coli [1]; 1 µg/mL (≈ 3.34 µM) with Escherichia coli [2]; 4 µg/mL (≈ 13.4 µM) in the assay on Escherichia coli [3]; 1 µg/mL (≈ 3.34 µM) in the assay with Escherichia coli [4]; 8 µg/mL (≈ 26.7 µM) against Escherichia coli [5]; 4 µg/mL (≈ 13.4 µM) against Escherichia coli [6]. The MIC in the assay with Escherichia coli [7] came out at 1 µg/mL (≈ 3.34 µM); in the assay on Escherichia coli [8], 0.25 µg/mL (≈ 0.835 µM); against Escherichia coli [9], 4 µg/mL (≈ 13.4 µM); against Escherichia coli [10], 1 µg/mL (≈ 3.34 µM); against Escherichia coli [11], 2 µg/mL (≈ 6.68 µM); against Escherichia coli [12], 2 µg/mL (≈ 6.68 µM). Further, the MIC with Escherichia coli [13] was determined as 2 µg/mL (≈ 6.68 µM); with Escherichia coli [14] it was 8 µg/mL (≈ 26.7 µM); against Escherichia coli [15], 8 µg/mL (≈ 26.7 µM); with Escherichia coli [16], 2 µg/mL (≈ 6.68 µM); in the assay on Escherichia coli [17] it was 2 µg/mL (≈ 6.68 µM); in the assay on Escherichia coli [18], 4 µg/mL (≈ 13.4 µM).

As to COLISTIN, the MIC is 0.19 µg/mL in the assay with Escherichia coli [19]; 0.047 µg/mL in the assay on Escherichia coli [20]; 0.094 µg/mL against Escherichia coli [21]; 0.125 µg/mL in the assay with Escherichia coli [22]; 0.047 µg/mL in the assay on Escherichia coli [23]; 0.047 µg/mL against Escherichia coli [8]. Also, the MIC in the assay with Escherichia coli [24] was determined as 0.047 µg/mL; against Escherichia coli [25], 0.19 µg/mL; against Escherichia coli [26], 0.125 µg/mL; in the assay with Escherichia coli [27] it was 0.19 µg/mL; against Escherichia coli [28] it was 0.047 µg/mL; in the assay on Escherichia coli [29] it was 0.047 µg/mL. In addition, the MIC against Escherichia coli [30] amounted to 0.047 µg/mL; in the assay with Escherichia coli [31], 0.19 µg/mL; in the assay with Escherichia coli [32], 0.047 µg/mL; against Escherichia coli [33], 0.125 µg/mL; in the assay with Escherichia coli [34] it was 0.125 µg/mL; against Escherichia coli [35], 0.38 µg/mL. Further, the MIC in the assay on Escherichia coli [36] came to 0.125 µg/mL.
